# Reference: ChEMBL document CHEMBL5357049, “Discovery of new dibenzodiazepine derivatives as antibacterials against intracellular bacteria” (RSC Med Chem, 2024)
# Activity calls are given as the source filed them. The rule behind the calls is not given here.
# Legend:
# Salmonella typhimurium [1] = experiment: Antibacterial activity against Salmonella typhimurium ATCC14028 infected in mouse RAW264.7 cells assessed as reduction in intracellular bacterial growth incubated for 24 hrs in presence of gentamicin by CMFDA and DAPI staining based high-content screening method; assay type: functional, organism-based, Salmonella enterica subsp. enterica serovar Typhimurium; details: Salmonella enterica, ATCC14028, RAW264.7, 24 h
# Summary of the method: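 RAW264.7 seeded at 10^4 cells/well for 20 h, then infected at MOI 50 with RFP-expressing ATCC14028 (subcultured 2 h, OD600 0.6 ≈ 1.5×10^8 CFU/mL). After 1 h infection: 100 µg/mL gentamicin 1 h, then compound with 20 µg/mL gentamicin for 24 h. Stained with 2.5 µM CMFDA, fixed in 3.7% formaldehyde, DAPI nuclei; nuclei and intracellular bacteria counted by imaging, 10× objective.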
# [2] = Cytotoxicity against mouse RAW264.7 cells assessed as reduction in cell viability incubated for 24 hrs by MTT assay; assay type: toxicity, cell-based
# Summary of the method: (§1)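 Cells seeded at 10^5 cells/mL, grown 20 h at 37°C, 5% CO2, then exposed to compound for 24 h. Medium replaced with 0.5 mg/mL MTT for 1 h, formazan dissolved in DMSO, absorbance read at 570 nm; CC50 calculated. HT-29 and HCT-116 kept in McCoy's 5A with 10% FBS, THP-1 in RPMI 1640 with 10% FBS, others in DMEM with 10% FBS.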
# [3] = Selectivity ratio of CC50 for cytotoxicity against mouse RAW264.7 cells to EC50 for antibacterial activity against Salmonella typhimurium ATCC14028 infected in mouse RAW264.7 cells; assay type: toxicity, cell-based; details: read-out: Ratio CC50/EC50
# Salmonella typhimurium [4] = experiment: Antibacterial activity against Salmonella typhimurium ATCC14028 infected in mouse RAW264.7 cells assessed as reduction in intracellular bacterial growth incubated for 24 hrs in presence of gentamicin by CFU assay; assay type: functional, organism-based, Salmonella enterica subsp. enterica serovar Typhimurium; details: Salmonella enterica, ATCC14028, RAW264.7, 24 h
# Summary of the method: (§2)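 RAW264.7 cells in DMEM + 10% FBS, seeded at 3×10^5 per well for 20 h. Bacteria were grown in LB for 16–18 h, subcultured 1:100 for 2 h, and brought to OD600 0.6 in PBS. After 1 h infection, cells got 100 µg/mL gentamicin for 1 h, then compound for 24 h with 20 µg/mL gentamicin.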
# [5] = Cytotoxicity against mouse RAW264.7 cells assessed as reduction in cell viability incubated for 24 hrs by CMFDA and DAPI staining based high-content screening method; assay type: toxicity
# RAW264.7 = experiment: Cytotoxicity against mouse RAW264.7 cells assessed as reduction in cell viability at 60 uM incubated for 24 hrs by MTT assay; assay type: toxicity, cell-based; details: raw264.7, 24 h
# Salmonella typhimurium [6] = experiment: Antibacterial activity against Salmonella typhimurium ATCC14028 assessed as reduction in bacterial growth upto 64 uM incubated for 24 hrs by SpectraMax microplate reader analysis; assay type: functional, organism-based; details: Salmonella enterica subsp. enterica serovar Typhimurium
# Summary of the method: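 Overnight LB culture inoculated at 5×10^5 CFU/mL final into CAMHB or into DMEM with 10% FBS. Exposed to a range of concentrations at 37°C; growth followed by absorbance at 600 nm at set times over 24 h.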
# [7] = biological target: D(2) dopamine receptor (Homo sapiens) (UniProt P14416); experiment: Displacement of [3H]-labelled spiperone human recombinant D2 receptor expressed in CHO cells at 0.1 to 1 uM incubated for 2 hrs; assay type: cell-based; details: dose 0.1-1 µM
# Summary of the method: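 Contract radioligand binding: 20 µg human recombinant D2R from CHO cells incubated with [3H]spiperone, then compound added; pH 7.4 Tris-HCl, 2 h at 25°C.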
# THP-1 [8] = experiment: Cytotoxicity against macrophage-like human THP-1 cells assessed as reduction in cell viability incubated for 24 hrs in presence of gentamicin by MTT assay; assay type: functional
# Summary of the method: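 THP-1 differentiated to macrophages with 100 ng/mL PMA for 72 h, then seeded at 10^5 cells/mL and grown 20 h. Compound added for 24 h; 0.5 mg/mL MTT for 1 h, formazan dissolved in DMSO, absorbance at 570 nm; CC50 calculated.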
# THP-1 [9] = experiment: Cytotoxicity against monocytic human THP-1 cells assessed as reduction in cell viability incubated for 24 hrs in presence of gentamicin by MTT assay; assay type: functional; summary of the method: as §1
# HT-29 = experiment: Cytotoxicity against human HT-29 cells assessed as reduction in cell viability incubated for 24 hrs in presence of gentamicin by MTT assay; assay type: functional; summary of the method: as §1
# HCT-116 = experiment: Cytotoxicity against human HCT-116 cells assessed as reduction in cell viability incubated for 24 hrs in presence of gentamicin by MTT assay; assay type: functional; summary of the method: as §1
# [10] = Cytotoxicity against human Intestine 407 cells assessed as reduction in cell viability incubated for 24 hrs in presence of gentamicin by MTT assay; assay type: functional; summary of the method: as §1
# J774.1 = experiment: Cytotoxicity against mouse J774.1 cells assessed as reduction in cell viability incubated for 24 hrs in presence of gentamicin by MTT assay; assay type: functional; summary of the method: as §1
# Salmonella typhimurium [11] = experiment: Antibacterial activity against Salmonella typhimurium ATCC14028 infected in mouse J774.1 cells assessed as reduction in intracellular bacterial growth incubated for 24 hrs in presence of gentamicin by CFU assay; assay type: functional, organism-based, Salmonella enterica subsp. enterica serovar Typhimurium; details: Salmonella enterica, ATCC14028, J774.1, 24 h
# Summary of the method: (§3)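 Host cells: HCT-116 and HT-29 in McCoy's 5A + 10% FBS; INT-407 and J774.1 in DMEM + 10% FBS. Bacteria were LB-grown, subcultured 2 h, and set to OD600 0.6. After 1 h infection, cells got 100 µg/mL gentamicin for 1 h, then compound for 24 h with 20 µg/mL gentamicin. Lysis was 0.1% Triton X-100, then plating and overnight colony counts; EC50 calculated.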
# Salmonella typhimurium [12] = experiment: Antibacterial activity against Salmonella typhimurium ATCC14028 infected in macrophage-like human THP-1 cells assessed as reduction in intracellular bacterial growth incubated for 24 hrs in presence of gentamicin by CFU assay; assay type: functional, organism-based, Salmonella enterica subsp. enterica serovar Typhimurium; details: Salmonella enterica, ATCC14028, THP-1, 24 h
# Summary of the method: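 THP-1 cells in RPMI 1640 + 10% FBS, differentiated with 100 ng/mL PMA for 72 h. Cells were infected 1 h with LB-grown bacteria adjusted to OD600 0.6, given 100 µg/mL gentamicin for 1 h, then compound for 24 h in 20 µg/mL gentamicin.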
# Salmonella typhimurium [13] = experiment: Antibacterial activity against Salmonella typhimurium ATCC14028 infected in monocytic human THP-1 cells assessed as reduction in intracellular bacterial growth incubated for 24 hrs in presence of gentamicin by CFU assay; assay type: functional, organism-based, Salmonella enterica subsp. enterica serovar Typhimurium; details: Salmonella enterica, ATCC14028, THP-1, 24 h
# Summary of the method: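 Undifferentiated THP-1 cells in RPMI 1640 + 10% FBS. Cells were infected 1 h with LB-grown bacteria at OD600 0.6, given 100 µg/mL gentamicin for 1 h, then compound for 24 h with 20 µg/mL gentamicin.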
# Salmonella typhimurium [14] = experiment: Antibacterial activity against Salmonella typhimurium ATCC14028 infected in human HT-29 cells assessed as reduction in intracellular bacterial growth incubated for 24 hrs in presence of gentamicin by CFU assay; assay type: functional, organism-based, Salmonella enterica subsp. enterica serovar Typhimurium; details: Salmonella enterica, ATCC14028, HT-29, 24 h; summary of the method: as §3
# Salmonella typhimurium [15] = experiment: Antibacterial activity against Salmonella typhimurium ATCC14028 infected in human HCT-116 cells assessed as reduction in intracellular bacterial growth incubated for 24 hrs in presence of gentamicin by CFU assay; assay type: functional, organism-based, Salmonella enterica subsp. enterica serovar Typhimurium; details: Salmonella enterica, ATCC14028, HCT-116, 24 h; summary of the method: as §3
# Salmonella typhimurium [16] = experiment: Antibacterial activity against Salmonella typhimurium ATCC14028 infected in human Intestine 407 cells assessed as reduction in intracellular bacterial growth incubated for 24 hrs in presence of gentamicin by CFU assay; assay type: functional, organism-based, Salmonella enterica subsp. enterica serovar Typhimurium; details: Salmonella enterica, ATCC14028, Intestine 407, 24 h; summary of the method: as §3
# Salmonella typhimurium [17] = experiment: Antibacterial activity against ACSSuT-resistant Salmonella typhimurium NL10 infected in mouse RAW264.7 cells assessed as reduction in intracellular bacterial growth incubated for 24 hrs in presence of gentamicin by CFU assay; assay type: functional, organism-based, Salmonella enterica subsp. enterica serovar Typhimurium; details: Salmonella enterica, NL10, RAW264.7, 24 h; summary of the method: as §2
# Listeria monocytogenes = experiment: Antibacterial activity against Listeria monocytogenes infected in mouse RAW264.7 cells assessed as reduction in intracellular bacterial growth incubated for 24 hrs in presence of gentamicin by CFU assay; assay type: functional, organism-based; details: RAW264.7, 24 h
# Summary of the method: (§4)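 Clinical isolate grown overnight (16-18 h) in BHI at 37°C with shaking, subcultured 1:100 for 2 h, pelleted, resuspended in PBS to OD600 0.6. RAW264.7 infected for 1 h, then 100 µg/mL gentamicin 1 h, then compound in medium with 20 µg/mL gentamicin for 24 h. Cells lysed in 0.1% Triton X-100, lysates serially diluted and plated, colonies counted after overnight growth; EC50 calculated.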
# Yersinia enterocolitica = experiment: Antibacterial activity against Yersinia enterocolitica infected in mouse RAW264.7 cells assessed as reduction in intracellular bacterial growth incubated for 24 hrs in presence of gentamicin by CFU assay; assay type: functional, organism-based; details: RAW264.7, 24 h; summary of the method: as §4
# Salmonella Typhi = experiment: Antibacterial activity against Salmonella Typhi Ty2 infected in mouse RAW264.7 cells assessed as reduction in intracellular bacterial growth incubated for 24 hrs in presence of gentamicin by CFU assay; details: Salmonella enterica, Ty2, RAW264.7, 24 h
# Salmonella typhimurium [18] = experiment: Antibacterial activity against Salmonella typhimurium CGC18 infected in mouse RAW264.7 cells assessed as reduction in intracellular bacterial growth incubated for 24 hrs in presence of gentamicin by CFU assay; details: Salmonella enterica, CGC18, RAW264.7, 24 h
# D(2) dopamine receptor (Homo sapiens), sequence (P14416 whole entry): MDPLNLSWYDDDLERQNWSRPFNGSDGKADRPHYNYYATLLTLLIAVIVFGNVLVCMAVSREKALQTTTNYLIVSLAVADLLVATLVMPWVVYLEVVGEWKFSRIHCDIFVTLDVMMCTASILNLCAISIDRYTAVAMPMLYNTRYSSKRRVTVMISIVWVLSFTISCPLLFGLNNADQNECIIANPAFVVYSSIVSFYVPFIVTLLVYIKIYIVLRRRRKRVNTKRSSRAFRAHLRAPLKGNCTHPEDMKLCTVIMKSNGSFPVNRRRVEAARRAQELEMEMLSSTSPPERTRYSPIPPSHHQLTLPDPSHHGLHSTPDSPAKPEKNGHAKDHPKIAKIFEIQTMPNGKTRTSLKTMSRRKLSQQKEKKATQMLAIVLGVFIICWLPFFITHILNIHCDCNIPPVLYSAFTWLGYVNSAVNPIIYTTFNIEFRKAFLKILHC
smiles,measurement,setting,value
c1ccc2c(c1)N=C(NCCN1CCCCC1)c1ccccc1N2,EC50,Salmonella typhimurium [1],3.7 µM
same,CC50 at 24 h,[2],110 µM
same,selectivity ratio,[3],29.8
Cc1cc2c(s1)Nc1ccccc1N=C2NCCN(C)C,EC50,Salmonella typhimurium [1],1.48 µM
same,CC50 at 24 h,[2],126 µM
same,selectivity ratio,[3],85.3
Cc1cc2c(s1)Nc1ccccc1N=C2NCCN1CCNCC1,EC50,Salmonella typhimurium [1],4.17 µM
same,CC50 at 24 h,[2],103 µM
same,selectivity ratio,[3],24.6
Cc1cc2c(s1)Nc1ccccc1N=C2NCCN1CCCCC1,EC50,Salmonella typhimurium [1],2.36 µM
same,CC50 at 24 h,[2],38.9 µM
same,selectivity ratio,[3],16.5
c1ccc2c(c1)N=C(NCCN1CCNCC1)c1ccccc1N2,EC50,Salmonella typhimurium [1],> 30 µM
same,CC50 at 24 h,[2],128 µM
Cc1cc2c(s1)Nc1ccccc1N=C2NCCCN1CCCC1,EC50,Salmonella typhimurium [1],1.14 µM
same,CC50 at 24 h,[2],76.8 µM
same,selectivity ratio,[3],67.3
CN(C)CCNC1=Nc2ccccc2Nc2ccccc21,EC50,Salmonella typhimurium [1],15.2 µM
same,CC50 at 24 h,[2],299 µM
same,selectivity ratio,[3],19.7
O=C(O)c1cn(C2CC2)c2cc(N3CCNCC3)c(F)cc2c1=O [CIPROFLOXACIN],EC50,Salmonella typhimurium [1],0.06 µM
Clc1ccc2c(c1)C(NCCN1CCCCC1)=Nc1cccnc1N2,EC50,Salmonella typhimurium [1],5.67 µM
same,CC50 at 24 h,[2],61.9 µM
same,selectivity ratio,[3],10.9
Clc1ccc2c(c1)C(NCCN1CCNCC1)=Nc1cccnc1N2,EC50,Salmonella typhimurium [1],8.82 µM
same,CC50 at 24 h,[2],123 µM
same,selectivity ratio,[3],13.9
Clc1ccc2c(c1)C(NCCCN1CCCC1)=Nc1cccnc1N2,EC50,Salmonella typhimurium [1],4.24 µM
same,CC50 at 24 h,[2],101 µM
same,selectivity ratio,[3],23.8
CN1CCN(C2=Nc3ccccc3Oc3ccc(Cl)cc32)CC1 [LOXAPINE],EC50,Salmonella typhimurium [1],5.77 µM
same,CC50 at 24 h,[2],110 µM
same,selectivity ratio,[3],19.1
c1ccc2c(c1)N=C(NCCCN1CCCC1)c1ccccc1N2,EC50,Salmonella typhimurium [1],0.4 µM
same,CC50 at 24 h,[2],109 µM
same,selectivity ratio,[3],272
same,EC50,Salmonella typhimurium [4],380 nM
same,CC50 at 24 h,[5],92.5 µM
same,Activity,RAW264.7,Non-Toxic
same,Activity,Salmonella typhimurium [6],inactive
same,Activity,[7],inactive
same,CC50,THP-1 [8],134 µM
same,CC50,THP-1 [9],153 µM
same,CC50,HT-29,> 180 µM
same,CC50,HCT-116,> 180 µM
same,CC50,[10],> 180 µM
same,CC50,J774.1,86.8 µM
same,EC50,Salmonella typhimurium [11],420 nM
same,EC50,Salmonella typhimurium [12],520 nM
same,EC50,Salmonella typhimurium [13],1020 nM
same,EC50,Salmonella typhimurium [14],5.97 µM
same,EC50,Salmonella typhimurium [15],2850 nM
same,EC50,Salmonella typhimurium [16],2490 nM
same,EC50,Salmonella typhimurium [17],2280 nM
same,EC50,Listeria monocytogenes,600 nM
same,EC50,Yersinia enterocolitica,930 nM
same,EC50,Salmonella Typhi,550 nM
same,EC50,Salmonella typhimurium [18],1270 nM
Clc1ccc2c(c1)C(NCCN1CCNCC1)=Nc1ccccc1O2,EC50,Salmonella typhimurium [1],0.3 µM
same,CC50 at 24 h,[2],22.5 µM
same,selectivity ratio,[3],75
Cc1cc2c(s1)Nc1ccccc1N=C2N1CCN(C)CC1 [OLANZAPINE],EC50,Salmonella typhimurium [1],5.4 µM
same,CC50 at 24 h,[2],198 µM
same,selectivity ratio,[3],36.7
CN(C)CCNC1=Nc2cccnc2Nc2ccc(Cl)cc21,EC50,Salmonella typhimurium [1],6.09 µM
same,CC50 at 24 h,[2],159 µM
same,selectivity ratio,[3],26.1
